Assay results reported in article PMC7610571 (Nature chemical biology, 2020).

Key:
NUDT15 [1] = conditions: read-out: Km of NUDT15 for 6-thio-dGTP; cited from earlier work
NUDT15 [2] = target: T1, NUDT15 (Homo sapiens, UniProt Q9NV35); assay: Enzyme-coupled malachite green; assay type: biochemical; conditions: MG assay
T1 sequence (Q9NV35 1-164): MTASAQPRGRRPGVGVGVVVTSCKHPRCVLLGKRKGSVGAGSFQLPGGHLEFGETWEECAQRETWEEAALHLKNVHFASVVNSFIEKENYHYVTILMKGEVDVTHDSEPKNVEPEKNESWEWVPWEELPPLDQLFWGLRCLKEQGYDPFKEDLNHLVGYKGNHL
How it was run: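 Excess E. coli pyrophosphatase (0.4 U/mL) added for 20 min, then malachite green for 15 min; A630 read. Buffer-only wells served as the full-inhibition control. Two experiments, each in duplicate.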

NUDT15 [3] = target: T1, NUDT15; assay: PPiLight inorganic pyrophosphate assay, 6-thio-dGTPase activity; assay type: biochemical
How it was run: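 6-thio-dGTPase activity of 10 nM NUDT15 in 100 mM Tris acetate pH 7.5, 40 mM NaCl, 100 mM Mg acetate, 1 mM DTT, with 2.5 μM 6-thio-dGTP. Test-compound dilution series ran 13.3 μM–75 pM or 15 μM–2.2 nM, depending on compound. Shaken 30 min at 22 °C; formed PPi detected by PPiLight luminescence.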

NUDT15 [4] = target: T1, NUDT15; assay: Differential scanning fluorimetry; assay type: binding; conditions: over the DMSO control, dose-dependent
[5] = test system: BJ-RAS cells versus BJ-hTERT cells; assay: Resazurin viability assay, isogenic fibroblasts; assay type: cell-based, human
NB4 cells = assay: Alkaline comet assay; assay type: cell-based, human; conditions: NB4, 10 μM TH1760 + 6-TG, 48 h
NB4 and HL-60 cells = assay: Thiopurine/TH1760 dose-matrix, resazurin viability; assay type: cell-based, human; conditions: combined with 6-TG or 6-MP, dose-dependent
How it was run: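 NB4 and HL-60 cells treated with a dose matrix of 6-TG or 6-MP combined with test compound (pre-treatment 3 h). Resazurin read-out four days after treatment (544/590 nm), viability normalised to DMSO controls. Relative viabilities used for EC50 fitting and SynergyFinder synergy scores. Knockdown matrix in NB4 shRNA lines: 96 h, n=2.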

Compound	Km (NUDT15 [1])	improvement of potency compared to hit compound TH884 (NUDT15 [2])	potency improvement as compared to TH884 (NUDT15 [3])	increase of NUDT15 melting temperature (NUDT15 [4])	sensitization to 6-TG, tumorigenic versus non-transformed cells [5]	6-TG-induced DNA damage (comet tail moment) (NB4 cells)	reduction of thiopurine EC50 values (NB4 and HL-60 cells)
Nc1nc2c(ncn2[C@H]2C[C@H](O)[C@@H](COP(=O)(O)OP(=O)(O)OP(=O)(O)O)O2)c(=S)[nH]1 [Compound 6-thio-dGTP, 6-thio-dGTP]	2000 nM						
O=C(c1ccc2[nH]ccc2c1)N1CCN(S(=O)(=O)c2ccc3[nH]c(=O)oc3c2)CC1 [Compound 18]		more than 200 fold	over 200 fold	> 10 °C	preferentially sensitized BJ-RAS cells to 6-TG versus their non-transformed counterpart BJ-hTERT cells	potentiated 6-TG-induced DNA damage in NB4 cells	~ 10 fold
